In publication PMC9884082 (Journal of Medicinal Chemistry, 2023):

Tests used:
HT-29 monolayer culture = experiment: Cell proliferation; assay type: cell-based, human; details: MTT, 60-72 h
Procedure, shortened: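 HT-29 cells kept as monolayers in DMEM:F-12 with 10% FBS and 1% penicillin/streptomycin, passaged before 70% confluence. About 2.5 × 10³ cells/well were incubated overnight (37 °C, 5% CO₂), then exposed to test compound for 60–72 h. MTT (5 mg/mL stock in PBS) was added for 2–3 h and crystals dissolved in DMSO. A590 was read and growth expressed as percent of vehicle; ≥3 replicates.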

[1] = tested on: pooled normal human plasma; experiment: Human plasma clotting time; assay type: biochemical; details: ∼34 to ∼68 s
Procedure, shortened: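 APTT was run in a fibrometer by one-stage recalcification. Test compound was mixed with citrated pooled normal human plasma and prewarmed APTT reagent (ellagic acid). After 4 min at 37 °C, clotting was started with prewarmed 25 mM CaCl₂ and time to clot recorded. A quadratic trend line fitted to the data gave the concentration doubling clotting time.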

[2] = Mouse tail bleeding study; assay type: in vivo, wild-type ICR mice; details: IV; NSGMs 1–100 mg/kg, enoxaparin 224 μg/kg
[3] = tested on: CD133+/CXCR4+ (Dual Hi) HT-29 xenografts; experiment: Dual Hi HT-29 xenograft after FUOX enrichment, IP G5C or FUOX; assay type: in vivo, NCr nude mice; details: G5C 100 mg/kg IP; FUOX IP weekly
Procedure, shortened: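 1 × 10⁵ FACS-sorted CD133⁺/CXCR4⁺ HT-29 cells were injected subcutaneously into NCr nude mice. Palpable tumors were enriched in vivo with 25 mg/kg 5-fluorouracil plus 2 mg/kg oxaliplatin IP weekly for 3 weeks. Mice were then randomized to vehicle, the same regimen continued, or test compound 100 mg/kg IP three times/week (14 doses). Tumors (n = 2/group) were dissociated into single cells and 1–3° spheroids (50–150 μm) counted in low-adhesion EGF/FGF stem cell medium.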

[4] = Preliminary half-life experiments; assay type: in vivo; details: data not shown

With `CC(C)CCC[C@@H](C)[C@H]1CC[C@H]2[C@@H]3CC=C4C[C@@H](OCCCCCOc5cc(-c6oc7cc(OS(=O)(=O)[O-])cc(OCCCOc8cc(OS(=O)(=O)[O-])cc9oc(-c%10ccc(OS(=O)(=O)[O-])c(OS(=O)(=O)[O-])c%10)c(OS(=O)(=O)[O-])c(=O)c89)c7c(=O)c6OS(=O)(=O)[O-])ccc5OS(=O)(=O)[O-])CC[C@]4(C)[C@H]3CC[C@]12C.[Na+].[Na+].[Na+].[Na+].[Na+].[Na+].[Na+]` [G5C, Sodium 4-(5-(3-((2-(3-((5-(((8S,9S,10R,13R,14S,17R)-10,13-Dimethyl-17-((R)-6-methylheptan-2-yl)-2,3,4,7,8,9,10,11,12,13,14,15,16,17-tetradecahydro-1H-cyclopenta[a]phenanthren-3-yl)oxy)pentyl)oxy)-4-(sulfonatooxy)phenyl)-4-oxo-3,7-bis(sulfonatooxy)-4H-chromen-5-yl)oxy)propoxy)-4-oxo-3,7-bis(sulfonatooxy)-4H-chromen-2-yl)-1,2-phenylene Bis(sulfate)] the “cytotoxicity under monolayer conditions” value (HT-29 monolayer culture) was “essentially benign toward monolayer cancer cell culture even at ∼400 μM”, the “concentration required for 2-fold increase in APTT” value [1] was ~200 µM and the “blood loss, tail bleeding” value [2] was “did not exhibit much tail bleeding phenotype”. For the same molecule, the “ex vivo 3° spheroid growth from xenograft cells” value [3] was “maintain inhibition” and the “increase in half-life over G2.2” value [4] was ~50%.
